From ChEMBL document CHEMBL2434926, “New di(hetero)arylethers and di(hetero)arylamines in the thieno[3,2-b]pyridine series: synthesis, growth inhibitory activity on human tumor cell lines and non-tumor cells, effects on cell cycle and on programmed cell death” (Eur J Med Chem, 2013)
Active and inactive are the calls of the source. No cut-off for these calls is given here.

Key:
[1] = Growth inhibition of PLP2 cells after 48 hrs by SRB assay; type: cell-based, Sus scrofa; details: pig
Summary of the method: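 Porcine liver primary cells (PLP2), established by the authors, subcultured before confluence, seeded 1.0 × 10^4 cells/well in DMEM with 10% FBS and penicillin/streptomycin. Treated 48 h with compound solutions, then sulforhodamine B read-out. GI50 is the concentration inhibiting 50% of net growth; three independent experiments in triplicate, mean ± SD; ellipticine positive control.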

[2] = system: HCT-15; experiment: Growth inhibition of human HCT15 cells after 48 hrs by SRB assay; type: functional; details: HCT-15, 48 h
Summary of the method: (§1)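 Sulforhodamine B assay. MCF-7, NCI-H460, HCT15 kept in RPMI-1640 with 10% heat-inactivated FBS and 2 mM glutamine, seeded 7.5 × 10^3 cells/well. HeLa and HepG2 kept in DMEM with 10% FBS, 2 mM glutamine and penicillin/streptomycin, seeded 1.0 × 10^4 cells/well. Cultures at 37 °C, 5% CO2. GI50 is the concentration giving 50% inhibition of net growth; three independent experiments in triplicate, mean ± SD; ellipticine positive control.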

[3] = system: HeLa; experiment: Growth inhibition of human HeLa cells after 48 hrs by SRB assay; type: functional; summary of the method: as §1
[4] = system: NCI-H460; experiment: Growth inhibition of human NCI-H460 cells after 48 hrs by SRB assay; type: functional; details: NCI-H460, 48 h; summary of the method: as §1
[5] = system: MCF7; experiment: Growth inhibition of human MCF7 cells after 48 hrs by SRB assay; type: functional; details: MCF7, 48 h; summary of the method: as §1
[6] = system: HepG2; experiment: Growth inhibition of human HepG2 cells after 48 hrs by SRB assay; type: functional; details: HepG2, 48 h; summary of the method: as §1
[7] = system: NCI-H460; experiment: Induction of apoptosis in human NCI-H460 cells at GI50 after 48 hrs by TUNEL assay relative to DMSO-treated control; type: functional
Summary of the method: (§2)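 NCI-H460 seeded at 1 × 10^5 cells/well, grown 24 h at 37 °C, treated with compound at GI50, DMSO vehicle or medium for 24 h or 48 h. Fixed in 4% paraformaldehyde 30 min, cytospun, permeabilized with ice-cold 0.1% Triton X-100 in 0.1% sodium citrate 2 min, TUNEL reaction mix (enzyme 1:20) 1 h, DAPI counterstain. Fluorescence microscopy counting at least 500 cells per slide (about 300 in some 48 h samples). Mean ± SEM of three independent experiments; two-tailed paired t-test versus DMSO.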

[8] = system: NCI-H460; experiment: Induction of apoptosis in human NCI-H460 cells at GI50 after 24 hrs by TUNEL assay; type: functional, cell-based; summary of the method: as §2
[9] = system: NCI-H460; experiment: Cell cycle arrest in human NCI-H460 cells assessed as accumulation at sub-G1 phase at GI50 after 24 hrs by propidium iodide staining-based flow cytometry; type: functional
[10] = Growth inhibition of human A375-C5 cells; type: functional
[11] = system: NCI-H460; experiment: Growth inhibition of human NCI-H460 cells; type: functional
[12] = system: MCF7; experiment: Growth inhibition of human MCF7 cells; type: functional
[13] = Growth inhibition of human A375-C5 cells after 48 hrs by SRB assay; type: functional; details: A375-C5, 48 h

| SMILES | GI50 at 48 h [1] [µM] | GI50 [2] [µM] | GI50 [3] [µM] | GI50 [4] [µM] | GI50 [5] [µM] | GI50 [6] [µM] | Activity [7] [%] | Activity [8] | Activity [9] | GI50 [10] [µM] | GI50 [11] [µM] | GI50 [12] [µM] | GI50 [13] [µM] |
| --- | --- | --- | --- | --- | --- | --- | --- | --- | --- | --- | --- | --- | --- |
| Fc1cccc(Nc2ccnc3ccsc23)c1 | 119 | 70.7 | 69.2 | 77.5 | 63.7 | 32 |  |  |  |  |  |  |  |
| Fc1ccccc1Oc1ccnc2ccsc12 | 87.2 | 97.2 | 50.3 | 78 | 74.3 | 16.4 |  |  |  |  |  |  |  |
| COc1ccc(Oc2ccnc3ccsc23)cc1 | 94.5 | 86 | 49.4 | 86.8 | 93.3 | 53.2 |  |  |  |  |  |  |  |
| COc1ccc(Nc2ccnc3ccsc23)cc1 | 22.7 | 25.9 | 20.4 | 19.4 | 20.2 | 22.1 |  |  |  |  |  |  |  |
| Fc1cccc(Oc2ccnc3ccsc23)c1 | > 125 | 103 | 34.5 | 103 | 102 | 42.6 |  |  |  |  |  |  |  |
| COc1cccc(Nc2ccnc3ccsc23)c1 | 1.94 | 0.31 | 0.09 | 0.28 | 0.25 | 5.02 | >30 | Active | Active |  |  |  |  |
| COC(=O)c1sc2cc(Oc3cccc(OC)c3OC)cnc2c1N |  |  |  |  |  |  |  |  |  | 1 | 1 | 1 |  |
| Fc1ccccc1Nc1ccnc2ccsc12 | 115 | 86.7 | 26.4 | 79.5 | 94.4 | 25.8 |  |  |  |  |  |  |  |
| Cc1c2ccncc2c(C)c2c1[nH]c1ccccc12 [ELLIPTECINE] | 2.06 | 1.91 | 3.28 | 5.77 | 4.32 | 5.38 |  |  |  |  |  |  |  |
| COc1ccccc1Oc1ccnc2ccsc12 | > 125 | 91.2 | 28.9 | 94.2 | 90.9 | 62.7 |  |  |  |  |  |  |  |
| COC(=O)c1sc2cccnc2c1Nc1ccc(OC)cc1N |  |  |  | 1 | 1 | 1 |  |  |  |  |  |  | 1 |
| Fc1ccc(Nc2ccnc3ccsc23)cc1 | 100 | 91.2 | 77.5 | 78.5 | 80.7 | 26.3 |  |  |  |  |  |  |  |
| Fc1ccc(Oc2ccnc3ccsc23)cc1 | > 125 | 88.1 | 33.8 | 101 | 98.5 | 45.1 |  |  |  |  |  |  |  |
| COC(=O)c1sc2cc(Oc3cccc(OC)c3)cnc2c1N |  |  |  |  |  |  |  |  |  | 1 | 1 | 1 |  |
| COc1cccc(Oc2ccnc3ccsc23)c1 | 26.7 | 0.39 | 3.14 | 1.04 | 1.56 | 2.7 | >30 | Active | Active |  |  |  |  |
| COc1ccccc1Nc1ccnc2ccsc12 | 6.56 | 5.91 | 1.4 | 5.4 | 5.88 | 18 | >30 | Active | Active |  |  |  |  |
